Screening results: PubChem, Broad Institute
N-glyco inh: blocks N-linked glycosylation in D54 reporter cells | D54 ERlucT glycosylation luciferase reporter, 24 h; percent of 100 nM tunicamycin response | reporter increase, % at 12.5 µM | 360,000 tested, 0.23% active | AID 588692;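 active means mean luciferase reporter signal, scaled so untreated is 0 and the glycosylation-blocking control 100, at or above a set limit in every replicate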;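 further: luciferase carries N-glycosylation sites so blocking glycosylation raises the light; 0% = median of neutral control wells and 100% = median of 100 nM tunicamycin wells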
CDK5 p35 inh: inhibitors of human CDK5/p35 kinase; 330,000 tested, 0.01% active; inhibition, % at 10 µM; Recombinant CDK5/p35, ADP-Glo luminescence, 60 min; Q00535+Q15078;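 active means highest replicate inhibition of at least 50% and at least 75% of replicates reaching 50%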;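 further: plate controls were DMSO neutral control for no effect and GW8510 at 10 µM for full effect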
Target sequence (Q00535 whole entry, looked up): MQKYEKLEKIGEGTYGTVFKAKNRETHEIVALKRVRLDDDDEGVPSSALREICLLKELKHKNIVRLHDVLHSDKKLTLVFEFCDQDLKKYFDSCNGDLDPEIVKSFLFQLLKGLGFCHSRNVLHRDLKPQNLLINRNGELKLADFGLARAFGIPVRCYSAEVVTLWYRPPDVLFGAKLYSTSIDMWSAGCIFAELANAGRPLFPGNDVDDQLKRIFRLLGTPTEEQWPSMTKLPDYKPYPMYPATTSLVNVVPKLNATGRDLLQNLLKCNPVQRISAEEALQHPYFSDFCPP
Target sequence (Q15078 whole entry, looked up): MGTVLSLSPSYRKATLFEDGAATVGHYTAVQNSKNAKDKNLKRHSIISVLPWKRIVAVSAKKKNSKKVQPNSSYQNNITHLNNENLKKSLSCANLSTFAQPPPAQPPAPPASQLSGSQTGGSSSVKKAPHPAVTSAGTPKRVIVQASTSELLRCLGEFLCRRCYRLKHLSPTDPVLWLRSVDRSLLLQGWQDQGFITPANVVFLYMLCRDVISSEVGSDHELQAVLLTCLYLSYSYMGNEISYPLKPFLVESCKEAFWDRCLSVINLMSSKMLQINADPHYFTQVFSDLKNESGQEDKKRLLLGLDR
PvdQ acylase: P. aeruginosa PvdQ acylase inhibition | 340,000 tested, 0.063% active | purified PvdQ acylase, fluorescence plate reader | inhibition, % at 10 µM; in the data active means inhibition above about 30%, passing the limit was not always enough;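 further: 0% = vehicle neutral wells and 100% = reference inhibitor wells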
CAL PDZ FP-1: CAL PDZ (human) peptide binding inhibition | Q9HD26 | purified CAL PDZ, TMR-peptide fluorescence polarization, 1 h | inhibition, % at 24.9 µM | 300,000 tested, 0.92% active | AID 602252;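 active means mean inhibition of at least 30% with at least half of replicates also reaching 30%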;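 further: 0% = DMSO neutral control and 100% = excess unlabeled competitor peptide PRC23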
CAL PDZ FP-2: inhibitors of human CAL PDZ peptide binding | 330,000 tested, 0.02% active | purified CAL PDZ, TMR-peptide fluorescence polarization, 1 h | inhibition, % at 20 µM | AID 504414 | Q9HD26;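 active means highest replicate inhibition of at least 40%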;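 further: plate controls were DMSO neutral control wells for no effect and unlabeled competitor peptide control wells for full effect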
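Control set: unlabelled peptide and DMSO controls / Material: purified CerCALP PDZ construct / Timing: 1 h incubation at room temperature before polarization reading / Doses: 20 µM, one dose / Detection: fluorescence polarization (mP)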
Vif inh: inhibitors of HIV Vif; HEK293T cells, Vif self-association by quenched fluorescence, imaging, 24 h; inhibition, % at 7.49 µM; 340,000 tested, 0.35% active; in the data active means inhibition above about 50%, passing the limit was not always enough
* marks the source's active call; other numbers are inactive results. Shown are actives, neighbours in structure and some others; about 1.4% of the full set was active somewhere.

What do the screens show for `COc1ccc(NC(=O)Nc2cc(NC(=O)Nc3ccc(OC)cc3)c(C)nc2C)cc1`?
N-glyco inh: 2; CDK5 p35 inh: -1; PvdQ acylase: 4; CAL PDZ FP-1: -2; CAL PDZ FP-2: -1; Vif inh: -2

Results for COc1ccc(/C=C/C(=O)c2ccc3c4c(cccc24)CC3)cc1OC ?
N-glyco inh: 34*; CDK5 p35 inh: -1; PvdQ acylase: 4; CAL PDZ FP-1: -4; CAL PDZ FP-2: -1; Vif inh: -12

What do the screens show for `CC(C)n1nc(C(=O)Nc2cccc(S(=O)(=O)N3CCOCC3)c2)c2ccccc2c1=O`?
N-glyco inh: -1; CDK5 p35 inh: -2; PvdQ acylase: 13; CAL PDZ FP-1: -5; CAL PDZ FP-2: -1; Vif inh: -5

Results for Cc1cc(C)c2c3c(sc2n1)C(=O)N(c1ccccc1C)CC(=O)N3 ?
N-glyco inh: -3; CDK5 p35 inh: 0; PvdQ acylase: -15; CAL PDZ FP-1: 74*; CAL PDZ FP-2: -1; Vif inh: -1

Results for Cc1cccn2c(=O)c3cc(C(=O)N4CCCCC4)sc3nc12 ?
N-glyco inh: 34*; CDK5 p35 inh: -2; PvdQ acylase: -13; CAL PDZ FP-1: -1; CAL PDZ FP-2: -2; Vif inh: -2

What do the screens show for `O=C(NNS(=O)(=O)c1ccc(F)cc1)C1CC(c2cccnc2)=NO1` (stereo unspecified)?
N-glyco inh: 1; CDK5 p35 inh: -1; PvdQ acylase: -16; CAL PDZ FP-1: 74*; CAL PDZ FP-2: 0; Vif inh: 3

What do the screens show for `CCc1nc2ccc(C(=O)NCCCN3CCCC3=O)cn2c1N(C)Cc1ccc(OC)cc1`?
N-glyco inh: 0; Vif inh: 3

What do the screens show for `Cc1ccc(S(=O)(=O)CCc2nnc(NC(=O)CCl)s2)cc1C`?
N-glyco inh: -1; CDK5 p35 inh: 1; PvdQ acylase: -1; CAL PDZ FP-1: 46*; CAL PDZ FP-2: -1

Results for O=C(NNC(=O)c1ccccc1[N+](=O)[O-])c1csc(N2CCOCC2)n1 ?
N-glyco inh: 2; CDK5 p35 inh: 1; PvdQ acylase: -13; CAL PDZ FP-1: 49*; CAL PDZ FP-2: -2; Vif inh: 13

What do the screens show for `S=C(NCCCN1CCOCC1)N(Cc1ccccc1)Cc1ccccc1`?
N-glyco inh: -1; CDK5 p35 inh: -1; PvdQ acylase: -8; CAL PDZ FP-1: 2; CAL PDZ FP-2: -1; Vif inh: -18

Results for CCOC(=O)C1=C(C)NC(C)=C(C(=O)OCC)C1C ?
N-glyco inh: -2; CDK5 p35 inh: 0; PvdQ acylase: 10; CAL PDZ FP-1: -1; CAL PDZ FP-2: -2; Vif inh: 19

Results for O=S(=O)(Cc1nnnn1-c1ccccc1)c1ccc(Cl)cc1 ?
N-glyco inh: 0; CDK5 p35 inh: 1; PvdQ acylase: -12; CAL PDZ FP-1: 0; CAL PDZ FP-2: -3; Vif inh: -3

What do the screens show for `C=CCNc1oc(-c2cccs2)nc1S(=O)(=O)c1ccccc1`?
N-glyco inh: -4; CDK5 p35 inh: 1; PvdQ acylase: -20; CAL PDZ FP-1: 39*; CAL PDZ FP-2: 4; Vif inh: -1

How did CCN1C[C@@H]2[C@@H]3C(=O)N(C)C(=O)[C@@H]3[C@](Cc3ccccc3)(C1=O)N2C(=O)c1ccc(Br)cc1 do in these assays?
N-glyco inh: 2; CDK5 p35 inh: 0; PvdQ acylase: -11; CAL PDZ FP-1: 2; CAL PDZ FP-2: 0; Vif inh: 2

What do the screens show for `Nc1nc(C2CCCN2S(=O)(=O)c2ccc(Cl)cc2)cs1` (stereo unspecified)?
N-glyco inh: -2; CDK5 p35 inh: 0; PvdQ acylase: -13; CAL PDZ FP-1: 46*; CAL PDZ FP-2: -3; Vif inh: 14

How did Cn1cc(-c2csc(C(O)c3ccc(F)c(F)c3)n2)cn1 (stereo unspecified) do in these assays?
N-glyco inh: 2; Vif inh: -2

What do the screens show for `CC(=O)N(/C=C1\SC(=S)N(c2ccccc2)C1=O)c1ccccc1`?
N-glyco inh: 4; CDK5 p35 inh: 2; PvdQ acylase: -6; CAL PDZ FP-1: 35*; CAL PDZ FP-2: -2; Vif inh: 11

What do the screens show for `CCCOC(=O)C[N+](C)(C)CCOC1CC2CCC1(C)C2(C)C` (stereo unspecified)?
N-glyco inh: 2; CDK5 p35 inh: -3; PvdQ acylase: 9; CAL PDZ FP-1: -3; CAL PDZ FP-2: 0; Vif inh: 63*
